Species on record: Cavia porcellus
Assay: In vitro inhibition of maximum force of contraction in guinea pig atria.
Assay type: functional
Conditions: not given

Compound | Inhibition
CCCCCCCSc1nsnc1C1=CCCN(C)C1.O=C(O)C(=O)O | 40%
CCCCCCCCc1nsnc1C1=CCCN(C)C1.O=C(O)C(=O)O | 14%
CCCc1nsnc1C1=CCCN(C)C1.O=C(O)C(=O)O | 7%
CCCCCCCCSc1nsnc1C1=CCCN(C)C1.O=C(O)C(=O)O | 5%
CCCCCc1nsnc1C1=CCCN(C)C1.O=C(O)C(=O)O | 12%
C[N+](C)(C)CC#CCOC(=O)Nc1cccc(Cl)c1.[Cl-] | 0%
CN1CCC=C(c2cnsn2)C1 | 100%
CCSc1nsnc1C1=CCCN(C)C1.O=C(O)C(=O)O | 100%
CCCCCCOc1nonc1C1=CCCN(C)C1 | 0%
CCCCCOc1nsnc1C1=CCCN(C)C1.O=C(O)C(=O)O | 43%
CCCCCCS(=O)(=O)c1nsnc1C1=CCCN(C)C1 | 76%
CCCCOc1nonc1C1=CCCN(C)C1 | 0%
CC(C)CCCOc1nsnc1C1=CCCN(C)C1.O=C(O)/C=C\C(=O)O | 73%
CCCCCCCOc1nsnc1C1=CCCN(C)C1.O=C(O)C(=O)O | 100%
CCCCCC[S+]([O-])c1nsnc1C1=CCCN(C)C1 (configuration not stated) | 45%
COC(=O)C1=CCCN(C)C1 [ARECOLINE] | 100%
C[N+](C)(C)CCOC(N)=O.[Cl-] [CARBACHOL] | 100%

Species on record: Cavia porcellus
Assay: In vitro inhibition of force of contraction in guinea pig atria.
Assay type: functional
Conditions: not given

Compound | IC30
CCCCCCCSc1nsnc1C1=CCCN(C)C1.O=C(O)C(=O)O | 7500 nM
CCCCCCCCc1nsnc1C1=CCCN(C)C1.O=C(O)C(=O)O | > 75000 nM
CCCc1nsnc1C1=CCCN(C)C1.O=C(O)C(=O)O | > 75000 nM
CCCCCCCCSc1nsnc1C1=CCCN(C)C1.O=C(O)C(=O)O | > 72000 nM
C[N+](C)(C)CC#CCOC(=O)Nc1cccc(Cl)c1.[Cl-] | > 100000 nM
CN1CCC=C(c2cnsn2)C1 | 10 nM
CCSc1nsnc1C1=CCCN(C)C1.O=C(O)C(=O)O | 70 nM
CCCCCCOc1nonc1C1=CCCN(C)C1 | > 70000 nM
CCCCCOc1nsnc1C1=CCCN(C)C1.O=C(O)C(=O)O | 2800 nM
CCCCCCS(=O)(=O)c1nsnc1C1=CCCN(C)C1 | 5500 nM
CCCCOc1nonc1C1=CCCN(C)C1 | > 70000 nM
CC(C)CCCOc1nsnc1C1=CCCN(C)C1.O=C(O)/C=C\C(=O)O | 7300 nM
CCCCCCCOc1nsnc1C1=CCCN(C)C1.O=C(O)C(=O)O | 3900 nM
CCCCCC[S+]([O-])c1nsnc1C1=CCCN(C)C1 (configuration not stated) | 25000 nM
COC(=O)C1=CCCN(C)C1 [ARECOLINE] | 600 nM
C[N+](C)(C)CCOC(N)=O.[Cl-] [CARBACHOL] | 500 nM

Molecular target: T1, Muscarinic acetylcholine receptor M1 (Rattus norvegicus, UniProt P08482)
T1 sequence (P08482 whole entry): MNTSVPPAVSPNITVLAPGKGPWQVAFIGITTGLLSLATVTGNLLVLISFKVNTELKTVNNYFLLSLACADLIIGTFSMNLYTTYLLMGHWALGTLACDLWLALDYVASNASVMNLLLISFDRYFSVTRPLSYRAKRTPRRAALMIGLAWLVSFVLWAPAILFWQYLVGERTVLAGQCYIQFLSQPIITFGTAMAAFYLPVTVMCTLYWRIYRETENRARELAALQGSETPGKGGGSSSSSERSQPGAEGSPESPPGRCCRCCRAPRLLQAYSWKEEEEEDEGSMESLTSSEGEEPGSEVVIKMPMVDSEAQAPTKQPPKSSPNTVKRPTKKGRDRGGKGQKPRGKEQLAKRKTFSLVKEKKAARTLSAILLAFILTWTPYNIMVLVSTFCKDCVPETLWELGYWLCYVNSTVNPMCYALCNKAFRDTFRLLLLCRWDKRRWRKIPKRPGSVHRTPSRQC
Assay: In vitro binding affinity against muscarinic acetylcholine receptor M1 from rat hippocampus, using [3H]pirenzepine (Pz) as radioligand
Assay type: tissue-based
Conditions: not given

IC50 | Compound
12 nM | CCCCCCCSc1nsnc1C1=CCCN(C)C1.O=C(O)C(=O)O
145 nM | CN1CCC=C(c2cnsn2)C1
18 nM | CCSc1nsnc1C1=CCCN(C)C1.O=C(O)C(=O)O
277 nM | CCCCCCOc1nonc1C1=CCCN(C)C1
62 nM | CCCCCCS(=O)(=O)c1nsnc1C1=CCCN(C)C1
345 nM | CCCCOc1nonc1C1=CCCN(C)C1
9.7 nM | CC(C)CCCOc1nsnc1C1=CCCN(C)C1.O=C(O)/C=C\C(=O)O
860 nM | CCCCCC[S+]([O-])c1nsnc1C1=CCCN(C)C1 (configuration not stated)

Compound | IC50
C[N+](C)(C)CC#CCOC(=O)Nc1cccc(Cl)c1.[Cl-] | 955 nM

Molecular target: T1, Muscarinic acetylcholine receptor M1
Assay: In vitro binding affinity against Muscarinic acetylcholine receptor M1 from rat hippocampus, using [3H]oxotremorine-M (Oxo-M) as radioligand.
Assay type: tissue-based
Conditions: in the assay text read “cerebral cortex” for “hippocampus”
Method in brief: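 Rat cortex (fresh, male Wistar) homogenized in 20 mM Hepes pH 7.4, spun 15 min at 4000g, and washed three times. Homogenate incubated with [3H]Oxo-M (1.0 nM final) for 30 min at 25 °C. […] Filtered and counted by scintillation. IC50 from at least four concentrations in triplicate, fitted by the Hill equation.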

IC50 | Compound
428 nM | CCCCCCCCc1nsnc1C1=CCCN(C)C1.O=C(O)C(=O)O
80 nM | CCCc1nsnc1C1=CCCN(C)C1.O=C(O)C(=O)O
140 nM | CCCCCCCCSc1nsnc1C1=CCCN(C)C1.O=C(O)C(=O)O
146 nM | CCCCCc1nsnc1C1=CCCN(C)C1.O=C(O)C(=O)O

Molecular target: T1, Muscarinic acetylcholine receptor M1
Assay: In vitro binding affinity against Muscarinic acetylcholine receptor M1 from rat hippocampus, using [3H]pirenzepine (Pz) as radioligand.
Assay type: tissue-based
Conditions: not given

IC50 | Compound
56 nM | CCCCCCCCc1nsnc1C1=CCCN(C)C1.O=C(O)C(=O)O
84 nM | CCCc1nsnc1C1=CCCN(C)C1.O=C(O)C(=O)O
49 nM | CCCCCCCCSc1nsnc1C1=CCCN(C)C1.O=C(O)C(=O)O
170 nM | CCCCCc1nsnc1C1=CCCN(C)C1.O=C(O)C(=O)O

Species on record: Oryctolagus cuniculus
Assay: In vitro inhibition of maximum twitch height in electrically stimulated rabbit vas deferens.
Assay type: functional
Conditions: not given
Method in brief: (§1)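 Vasa deferentia taken from rabbits under pentobarbital (60 mg/kg i.v.), held at 0.75 g tension and equilibrated ≥30 min. Field-stimulated at 0.5 ms, 40 V, 0.05 Hz. Cumulative concentration–effect curves run on prostatic and epididymal tissues, 3–5 preparations per concentration.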

Compound | Inhibition
CCCCCCCSc1nsnc1C1=CCCN(C)C1.O=C(O)C(=O)O | 63%
CCCCCCCCc1nsnc1C1=CCCN(C)C1.O=C(O)C(=O)O | 26%
CCCc1nsnc1C1=CCCN(C)C1.O=C(O)C(=O)O | 13%
CCCCCCCCSc1nsnc1C1=CCCN(C)C1.O=C(O)C(=O)O | 42%
CCCCCc1nsnc1C1=CCCN(C)C1.O=C(O)C(=O)O | 40%
C[N+](C)(C)CC#CCOC(=O)Nc1cccc(Cl)c1.[Cl-] | 91%
CN1CCC=C(c2cnsn2)C1 | 59%
CCSc1nsnc1C1=CCCN(C)C1.O=C(O)C(=O)O | 71%
CCCCCCOc1nonc1C1=CCCN(C)C1 | 47%
CCCCCCS(=O)(=O)c1nsnc1C1=CCCN(C)C1 | 73%
CCCCOc1nonc1C1=CCCN(C)C1 | 12%
CC(C)CCCOc1nsnc1C1=CCCN(C)C1.O=C(O)/C=C\C(=O)O | 86%
CCCCCC[S+]([O-])c1nsnc1C1=CCCN(C)C1 (configuration not stated) | 80%
C[N+](C)(C)CCOC(N)=O.[Cl-] [CARBACHOL] | 77%

Species on record: Oryctolagus cuniculus
Assay: In vitro inhibition of twitch height in electrically stimulated rabbit vas deferens
Assay type: functional
Conditions: not given
Method in brief: as §1

IC50 | Compound
108 nM | CCCCCCCSc1nsnc1C1=CCCN(C)C1.O=C(O)C(=O)O
26 nM | CN1CCC=C(c2cnsn2)C1
22 nM | CCSc1nsnc1C1=CCCN(C)C1.O=C(O)C(=O)O
10000 nM | CCCCCCOc1nonc1C1=CCCN(C)C1
43 nM | CCCCCCS(=O)(=O)c1nsnc1C1=CCCN(C)C1
0.006 nM | CC(C)CCCOc1nsnc1C1=CCCN(C)C1.O=C(O)/C=C\C(=O)O
48 nM | CCCCCC[S+]([O-])c1nsnc1C1=CCCN(C)C1 (configuration not stated)
460 nM | C[N+](C)(C)CCOC(N)=O.[Cl-] [CARBACHOL]

Compound | IC50
C[N+](C)(C)CC#CCOC(=O)Nc1cccc(Cl)c1.[Cl-] | 659 nM

Molecular target: T1, Muscarinic acetylcholine receptor M1
Assay: In vitro binding affinity against muscarinic acetylcholine receptor M1 from rat cerebral cortex, using [3H]oxotremorine-M (Oxo-M) as radioligand
Conditions: not given

IC50 | Compound
3 nM | CCCCCCCSc1nsnc1C1=CCCN(C)C1.O=C(O)C(=O)O
2 nM | CN1CCC=C(c2cnsn2)C1
1.9 nM | CCSc1nsnc1C1=CCCN(C)C1.O=C(O)C(=O)O
84 nM | CCCCCCOc1nonc1C1=CCCN(C)C1
29 nM | CCCCCCS(=O)(=O)c1nsnc1C1=CCCN(C)C1
24 nM | CCCCOc1nonc1C1=CCCN(C)C1
8 nM | CC(C)CCCOc1nsnc1C1=CCCN(C)C1.O=C(O)/C=C\C(=O)O
109 nM | CCCCCC[S+]([O-])c1nsnc1C1=CCCN(C)C1 (configuration not stated)

Compound | IC50
C[N+](C)(C)CC#CCOC(=O)Nc1cccc(Cl)c1.[Cl-] | 355 nM

— ChEMBL document CHEMBL1126083, “Novel functional M1 selective muscarinic agonists. Synthesis and structure-activity relationships of 3-(1,2,5-thiadiazolyl)-1,2,5,6-tetrahydro-1-methylpyridines ” (J Med Chem, 1992)
